# Experimental data reported in the EternaBench riboswitch data.
# Tested on: MS2 coat protein
# Experiment: apparent Kd, MS2 coat protein; higher = weaker binding; RNA-MaP array; FMN 200 µM where present
# In short: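 The apparent Kd comes from binding curves fitted cluster by cluster, filtered, and summarised as a median. Those curves followed SNAP-549-labelled MS2 coat protein from 0.7 or 1.5 nM, doubling to 3 µM, on Illumina sequencing-chip clusters where stalled E. coli RNA polymerase had transcribed the designs, without and then with constant ligand. The buffer was 100 mM Tris-HCl pH 7.5, 80 mM KCl, 4 mM MgCl2, BSA, DTT, yeast tRNA and Tween-20, and green signal was normalised to red-channel RNA signal and control-cluster median Fmax.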
# [1] = designed as: OFF switch for flavin mononucleotide, no ligand
# [2] = ligand present: flavin mononucleotide, designed as: OFF switch for flavin mononucleotide
# [3] = designed as: ON switch for flavin mononucleotide, no ligand
# [4] = ligand present: flavin mononucleotide, designed as: ON switch for flavin mononucleotide
Sequence,apparent Kd [1],apparent Kd [2],apparent Kd [3],apparent Kd [4]
CUAUGAGGAAUAGGAUAUUCGAUCAUGAGGAUAGAAGAAGGGUUACAUGAGGAUCACCCAUGUAUGCACAUGAGGAUCCCUUAG,235 nM,226 nM,–,–
CGAUCGUUGCAGAAGGUUAAAUAAUUAUCUACAUGUUUUACAUGAGGAUCACCCAUGUUUAUGUUGAAGGAUAUGCAAGGGUCG,8.02 nM,8.09 nM,–,–
AGACGGAUCCGCGGUCGAUGCUAACUAGAAGGGCAGGUCACAUGAGGAUCACCCAUGUAGUAUAUGUAGGAUAUAGGAAGCGUG,–,–,95.2 nM,20.9 nM
GGUACCAUCGCAGGAUAUGCUAGGGUUUCCUUAGCAGAAGGGUGAUAACAUGAGGAUCACCCAUGUGGUACCGGGCGUGAGCCC,–,–,95 nM,1160 nM
CAGGAUAGAGGAUAUACAUAGAUACAGAUUCGUGUAAUCCUACAUGAGGAUCACCCAUGUAGAAGGCUAUCCUG,14.8 nM,28.5 nM,–,–
UACAUUACUGAGAAGGGAUAUAUAUAAUUUUAGUCAGGAUAUCGAUACAGUGCAGCAUGAGGACAUGAGGAUCACCCAUGUAUU,–,–,20.5 nM,17 nM
AGUGUAGAGGUGAAGCGAAUUACUGAGGAUAUGACAUGAGGAUCACCCAUGUACACAUCCUCAGGUCAGAAGGCAGUGGUUCUU,5.62 nM,4.8 nM,–,–
CUUGUUUAUGUGAGGAUAUACUGUUAGUAAUGUUUGUAGAAGGUACAUGAGGAUCACCCAUGUUUAUUUCCUUU,14.2 nM,13.1 nM,–,–
UGGUACUAGGGAGGAUAUGAGAAGAUACAUGAGGAUCACCCAUGUUUAAGAAUGCCGAGAGGCAACUAGAAGGCCCUAGUACCU,–,–,7.85 nM,5.23 nM
CCUGCACAUGAGGAUCACCCAUGUCAGGAUAUCUCGCCGUCGGCUUGCCGACGGUAUUAGAGAAGGGACAAGGG,23.4 nM,29 nM,–,–
AUGGUACAUGAGGAUCACCCAUGUCCAGCAAAUCAAGGAUAUGGACGACAAAUUUCUCGGCCAGAAGGUGAAACAA,–,–,39.4 nM,21.5 nM
UGGUCAUGAUCAGGAUAUUAACAUGGGCUACAUUAAGAAGGGAUAGUGAGAUACGAACUGAACGACAUGAGGAUCACCCAUGUA,–,–,44.8 nM,34.3 nM
AUGUUACAUGAGGAUCACCCAUGUGAGGAUAUGUGUACCCGUAAAAAAGUGUCGGGCCACAGAAGGCAUUUGGA,47.3 nM,75 nM,–,–
AAUCCACAUGAGGAUCACCCAUGUCAGGAUAUCGCGCGCGCGUUUUCGGUCUUUCGCGCGAGAAGGGACGACUG,16.1 nM,18.8 nM,–,–
UUGGACGUCGUAGGAUAUGUAGGAUAUUCCUACAUGAGGAUCACCCAUGUUGACAUGGACGAAGGACAGAAGGACGAUGUCCAU,–,–,479 nM,134 nM
CAAUUUAGCGAGAAGGAGCGCCCGUAGGUACAUGAGGAUCACCCAUGUCCUUUGUGCUCUACGCGCUAGGAUAUCGAGAAACAG,13.5 nM,98.7 nM,–,–
CCCACGAAAGUCGAACGAUGUAGGAGAAGGACAAUAACAUGACAUGAGGAUCACCCAUGUGCCAUGUAGGAUAUCCUACAUGGG,7.86 nM,7.78 nM,–,–
GUGUACAGAGGAUAUACAUGGGCAUGGAAACAUGCAUCUUCACAUGAGGAUCACCCAUGUAGAAGGCUGUACAC,34.7 nM,21.3 nM,–,–

Sequence,apparent Kd [1],apparent Kd [2],apparent Kd [3],apparent Kd [4]
GCACUUACGUUAGGAUAUGUAUCGGAAAACGAUACAGAAGGAAUAUGGGAACAUGAGGAUCACCCAUGUUCCUGAGACGAGUGC,–,–,69.1 nM,41.6 nM
GCAGAAAGUGUAGGAUAUAGAAAUUAGCGGAAACGCAAUACAUGAGGAUCACCCAUGUUUCCUCACUAGAAGGGCAAAAGCUGC,16.8 nM,14.1 nM,–,–
GCAGCGUAUGUAGGAUAUCGGUCAGUUUCUGAUCGAGAAGGACAUGAGGAUCACCCAUGUAAAUUACCGACUUUGUCGGGUUGC,10.2 nM,20.1 nM,–,–
CUGAGCAAUGUAGGAUAUCGACUGGAAUACAGUCGAGAAGGACAUGAGGAUCACCCAUGUCAAUGAGUGAAUAAUAAAGCUCAG,20.7 nM,118 nM,–,–
UUAAAUCAUGUAGGAUAUGCAUGGCGAAGCUACGCAGAAGGACAUGAGGAUCACCCAUGUUAUACCUACCCAGUUCGGUGGGAA,81 nM,241 nM,–,–
ACAUGUACAGAGGAUAUGCGCCUUGGCAACGGUGUAGAAGGCUGAACAUGAGGAUCACCCAUGUGCAAUCCAGC,28.4 nM,146 nM,–,–
GGGCUGUCAGGAUAUGGGUCUGGGUCUGAAAGGGCUCGGGCUCAGAAGGGACAUGAGGAUCACCCAUGUGGCCC,35.2 nM,36.4 nM,–,–
CCGCUAAAUGGAGGAUAUGGAGCCUUAUUGGCUCCAGAAGGUCAAAACAUGAGGAUCACCCAUGUGCGGCGGUCUAAUGACCGA,–,–,186 nM,50.2 nM
UAGUUAUUCACAGGAUAUCGCCUCUUAUUACAUGAGGAUCACCCAUGUUUACUUAGUUACAUGUUCGAGAAGGGUGUAGCCGUU,491 nM,554 nM,–,–
UUUUCUCGUGAGAAGGACAUGAGGAUCACCCAUGUAGGAUAUCGUGGGAGACAGGAAUUGAAUCUUCGGAUUCAAUUCCUGUCU,–,–,104 nM,8.82 nM
GGACGGUUAGUCAGGAUAUGCUCUACCUCGGUAGAGCAGAAGGGACAUGAGGAUCACCCAUGUGAUAACUGUUC,27.4 nM,34.8 nM,–,–
AGCUGUGGCCGAGGAUAUCUAACAAUCCUAACCGAAAUAUAAUCGGACAUGAGGAUCACCCAUGUAGAGAAGGCGGUCUCAGCA,92.4 nM,237 nM,–,–
AAUAGGGUCGUAAUAGCUAGCACAUGAGGAUCACCCAUGUACAGAAGGCGAGCCAAGGCGGCAAUCGAGGAUAUGUAGCAGGGU,19.5 nM,29.9 nM,–,–
UGAUAGGACAGAGGAUAUACGUGCUGGAGAUACUAGCAAAGUAUCUCGACAUGAGGAUCACCCAUGUAGAAGGCUGUCCUAUCU,25.2 nM,89.4 nM,–,–
AAAGCAACAUGAGGAUCACCCAUGUAGGAUAUCGCUAUUGUAAUCAUGAAACAUGAUUACAAUAGCGAGAAGGACAUAUGCUGG,21.7 nM,23.3 nM,–,–
ACAUGAGGAUCACCCAUGUAUACAUAGGAUAUUGGUGAUCAGGCAUGUUUUACAGGAUAUGUCUGCGAGAAGGAUGCACGUUGC,–,–,810 nM,452 nM
AGCUGUGGCCGAGGAUAUCAAGAACCAUGGAAAACCAUGGAACCUUGACAUGAGGAUCACCCAUGUGAGAAGGCGGUCUCAGCA,14.4 nM,11.7 nM,–,–
CGCACUAUACAUGAGGAUCACCCAUGUUAUUAUGAGAUAGUCAGAAGGCAUUGUUAGUGAUAUUAUGAGGAUAUGAAUAGUGCG,–,–,156 nM,89.8 nM
